21 compounds from ChEMBL document CHEMBL2331342, “Synthesis, in vitro antiplatelet activity and molecular modelling studies of 10-substituted 2-(1-piperazinyl)pyrimido[1,2-a]benzimidazol-4(10H)-ones” (Eur J Med Chem, 2013) can be followed below.

Assay type in all cases: functional, cell-free
Experiment [1] in a line: Antiplatelet activity against collagen A23187-induced platelet aggregation in human plasma preincubated for 2 mins before addition of inducer by turbidimetric method. The method, boiled down: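 Human PRP from citrated blood of healthy volunteers (9:1 with 130 mM trisodium citrate, spun 100 g 30 min). Preincubated with compound or DMSO 37 °C 2 min, then A23187 added (final 20.0 μM). Born turbidimetric aggregometry; light transmission at 3 min. At least five concentrations; IC50 from inhibition–concentration curve versus solvent control, mean ±SD of at least five platelet batches.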

A short description of experiment [2]: Antiplatelet activity against collagen ADP-induced platelet aggregation in human plasma preincubated for 2 mins before addition of inducer by turbidimetric method. In a few lines:
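Citrated PRP (blood:130 mM trisodium citrate 9:1, centrifuged 100 g for 30 min) from healthy human donors. Compound or DMSO preincubation at 37 °C for 2 min before ADP (final 5.0 μM). Turbidimetric (Born) read of light transmission after 3 min. IC50 from ≥5-concentration inhibition curve against solvent control; mean ±SD over at least five platelet batches.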

Experiment [3] in a line: Antiplatelet activity against collagen collagen-induced platelet aggregation in human plasma preincubated for 2 mins before addition of inducer by turbidimetric method. In a few lines:
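Platelet-rich plasma prepared from healthy volunteers' blood in 130 mM trisodium citrate (9:1), centrifuged 100 g, 30 min. After 2 min at 37 °C with compound or DMSO, bovine tendon collagen added (final 5.0 μg/mL). Born turbidimetric method, light transmission at 3 min. IC50 derived from inhibition–concentration curve (≥5 concentrations) relative to solvent control; mean ±SD, ≥5 platelet batches.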

As to `Cc1[nH]c(=O)c(C#N)cc1-c1ccncc1` [MILRINONE], the results for the IC50 in experiment [1], in experiment [2] and in experiment [3] were 14 µM, 11 µM and 12 µM, respectively.
As to `O=c1cc(N2CCNCC2)nc2n(CCc3ccccc3)c3ccccc3n12`, the IC50 – broadly, the concentration at which inhibition is half-maximal – in experiment [1] was determined as 75 µM; in experiment [2], 53 µM; in experiment [3], 15 µM.
Turning to `CCN(CC)CCn1c2ccccc2n2c(=O)cc(N3CCNCC3)nc12`, the IC50 is 13 µM in experiment [1], 16 µM in experiment [2] and 13 µM in experiment [3].
As to `O=c1cc(N2CCNCC2)nc2n(CCN3CCCC3)c3ccccc3n12`, the IC50 in experiment [1] worked out at 42 µM; in experiment [2] it was 16 µM; in experiment [3], 28 µM.
For `CC(C)n1c2ccccc2n2c(=O)cc(N3CCNCC3)nc12`, the IC50 in experiment [1] is 142 µM; in experiment [2], 116 µM; in experiment [3], 77 µM.
In the case of `O=c1cc(N2CCNCC2)nc2oc3ccc(Cl)cc3n12`, the IC50 in experiment [1] was determined as 13 µM; in experiment [2], 3.6 µM; in experiment [3], 8.8 µM.
In the case of `O=c1cc(N2CCNCC2)nc2n(Cc3ccccn3)c3ccccc3n12`, the IC50 was 38 µM in experiment [1], 19 µM in experiment [2] and 30 µM in experiment [3].
With `CN(C)CCn1c2ccccc2n2c(=O)cc(N3CCNCC3)nc12`, the IC50 in experiment [1] was 41 µM; in experiment [2], 36 µM; in experiment [3], 8 µM.
For `O=c1cc(N2CCNCC2)nc2n(Cc3ccncc3)c3ccccc3n12`, the IC50 in experiment [1] is 32 µM; in experiment [2], 15 µM; in experiment [3] it was 21 µM.
Take `COc1c(C)cnc(Cn2c3ccccc3n3c(=O)cc(N4CCNCC4)nc23)c1C`: the IC50 turned out to be 56 µM in experiment [1], 33 µM in experiment [2] and 49 µM in experiment [3].
On to `CCN(CC)c1cc(=O)nc2n(CC)c3ccccc3n12`, for which the IC50 in experiment [1] is 415 µM; in experiment [2], over 1000 µM; in experiment [3] it was 75 µM.
As to `O=c1cc(N2CCNCC2)nc2n(Cc3ccccc3)c3ccccc3n12`, the IC50 in experiment [1] stood at 143 µM; in experiment [2] it was 90 µM; in experiment [3], 27 µM.
Regarding `CCCn1c2ccccc2n2c(=O)cc(N3CCNCC3)nc12`, the results for the IC50 in experiment [1], in experiment [2] and in experiment [3] were 50 µM, 62 µM and 50 µM, respectively.
For the compound `CC(c1ccccc1)n1c2ccccc2n2c(=O)cc(N3CCNCC3)nc12` (stereo not drawn), the IC50 in experiment [1] is 175 µM; in experiment [2] it was 163 µM; in experiment [3] it was 172 µM.
The corresponding values for `O=c1cc(N2CCNCC2)nc2n(Cc3cccnc3)c3ccccc3n12` are 23 µM, 15 µM and 9 µM.
For `CCN(CC)c1cc(=O)n2c3ccccc3n(CC)c2n1`, in that order: over 1000 µM, over 1000 µM and 75 µM.
On to `O=c1cc(N2CCNCC2)nc2n(CCN3CCOCC3)c3ccccc3n12`, for which the 50% inhibitory concentration (IC50) in experiment [1] is 11 µM; in experiment [2], 12 µM; in experiment [3], 15 µM.
For `CCn1c2ccccc2n2c(=O)cc(N3CCNCC3)nc12`, the results for the IC50 in experiment [1], in experiment [2] and in experiment [3] were 206 µM, 127 µM and 55 µM, respectively.
For `CC(=O)Oc1ccccc1C(=O)O` [ASPIRIN], in that order: over 1000 µM, over 1000 µM and 183 µM.
For `CSCn1c2ccccc2n2c(=O)cc(N3CCNCC3)nc12`, the IC50 was 60 µM in experiment [1], 26 µM in experiment [2] and 31 µM in experiment [3].
The corresponding values for `O=C1CCc2cc(OCCCCc3nnnn3C3CCCCC3)ccc2N1` [CILOSTAZOL] are 109 µM, 73 µM and 40 µM.
